Reference: ChEMBL document CHEMBL3407422, “2-(2-oxo-morpholin-3-yl)-acetamide derivatives as broad-spectrum antifungal agents” (J Med Chem, 2015)
In brackets after ≈: the same amount, converted by molar mass. Activity calls are given as the source filed them. The rule behind the calls is not given here.

What was measured:
[1] = system: Trichophyton mentagrophytes; assay: Fungicidal activity against Trichophyton mentagrophytes B70554; assay type: functional, organism-based
Summary of the method: (§1)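 Inoculum of 10^3 CFU in RPMI-MOPS added to prediluted compound, highest concentration 64 µM. Growth read by resazurin fluorescence (ex 550, em 590 nm). IC50 is 50% growth inhibition versus untreated controls. Three independent replicates.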

Trichophyton rubrum = assay: Fungicidal activity against Trichophyton rubrum B68183; assay type: functional, organism-based; summary of the method: as §1
Candida albicans [2] = assay: Antifungal activity against Candida albicans SC5314 infected in BALB/c mouse assessed as reduction in reduction in fungal load in kidney at 10 mg/kg/day, ip for 5 days relative to vehicle-treated control; assay type: functional, organism-based
Summary of the method: (§2)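 BALB/c mice given cyclophosphamide 100 mg/kg at 4 days and 24 h before infection and at 3 days after. Infected IV with 2×10^3 SC5314 cells in saline. Dosed IP daily for 5 days from 16 h post-infection, in DMSO/0.5% methylcellulose (5/95). Organs taken on day 7, homogenized and plated on BHI agar (18 h, 37 °C). CFU/g compared with vehicle.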

Candida albicans [3] = assay: Antifungal activity against Candida albicans SC5314 after 24 hrs; assay type: functional
Summary of the method: (§3)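 Overnight YPD cultures diluted in PBS (1/200 for C. albicans, 1/400 for C. glabrata). Cells treated with compound, or 2.5% DMSO as solvent control, for 24 h at 37 °C. CFUs then counted; MFC is the concentration giving 99% killing of the inoculum.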

[4] = Half life in mouse liver microsomes; assay type: ADME
[5] = Half life in simulated gastric fluid at pH 1.2; assay type: ADME
Summary of the method: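 Stability in simulated gastric fluid containing 800000 Units/L pepsin at pH 1.2; half-life reported.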

Saccharomyces cerevisiae [6] = assay: Antifungal activity against Saccharomyces cerevisiae BY4741 at 12.5 to 50 ug/ml after 24 hrs by Omnilog plate reader analysis in presence of sodium thiosulfate; assay type: functional, organism-based
Summary of the method: (§4)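 S. cerevisiae BY4741 from overnight YPD culture, 1/500 final dilution, in Biolog PM22–PM25 chemical sensitivity plates (96 conditions). Compound tested at 12.5 and 50 µg/mL. Plates incubated 24 h at 37 °C in the Omnilog reader.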

Nakaseomyces glabratus = assay: Antifungal activity against Candida glabrata BG2 after 24 hrs; assay type: functional; summary of the method: as §3
Saccharomyces cerevisiae [7] = assay: Antifungal activity against Saccharomyces cerevisiae BY4741 at 12.5 to 50 ug/ml after 24 hrs by Omnilog plate reader analysis; assay type: functional, organism-based; summary of the method: as §4
[8] = Apparent permeability from apical to basolateral side in human Caco2 cells; assay type: ADME, cell-based; conditions: Caco-2
Aspergillus fumigatus = assay: Antifungal activity against Aspergillus fumigatus CBS 117202 after 24 hrs by two-fold dilution method; assay type: functional; conditions: CBS 117202, 24 h
Summary of the method: (§5)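 Spores at 2×10^4 spores/mL in potato dextrose broth, incubated with a 2-fold compound dilution series for 24 h at 25 °C. Growth read by microspectrophotometry of the liquid cultures. MIC taken as the lowest concentration inhibiting fungal growth.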

Candida albicans [9] = assay: Antifungal activity against Candida albicans SC5314 infected in BALB/c mouse assessed as reduction in reduction in fungal load in spleen at 10 mg/kg/day, ip for 5 days relative to vehicle-treated control; assay type: functional, organism-based; summary of the method: as §2
Saccharomyces cerevisiae [10] = assay: Antifungal activity against Saccharomyces cerevisiae BY4741 at 12.5 to 50 ug/ml after 24 hrs by Omnilog plate reader analysis in presence of sodium cyanide; assay type: functional, organism-based; summary of the method: as §4
Sporothrix schenckii = assay: Fungicidal activity against Sporothrix schenckii B62482; assay type: functional, organism-based; summary of the method: as §1
[11] = Half life in simulated intestinal fluid […]; assay type: ADME
[12] = Plasma protein binding in human; assay type: ADME, cell-free; conditions: read-out: PPB (converted)
Candida albicans [13] = assay: Fungicidal activity against CA2 high-persister Candida albicans clinical isolate; assay type: functional
Aspergillus flavus = assay: Antifungal activity against Aspergillus flavus CBS111.45 after 24 hrs by two-fold dilution method; assay type: functional; conditions: CBS111.45, 24 h; summary of the method: as §5
[14] = Half life in human liver microsomes; assay type: ADME
Saccharomyces cerevisiae [15] = assay: Antifungal activity against Saccharomyces cerevisiae BY4741 at 12.5 to 50 ug/ml after 24 hrs by Omnilog plate reader analysis in presence of chlortetracycline hydrochloride; assay type: functional, organism-based; summary of the method: as §4
[16] = Cytotoxicity against human MRC5 SV2 cells after 72 hrs by fluorescence assay; assay type: cell-based
Summary of the method: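 MRC-5 SV2 cells (10^4/well) grown in MEM with L-glutamine, NaHCO3 and 5% FCS. Incubated with compound 72 h at 37 °C, 5% CO2, then resazurin added for 24 h. Fluorescence read at ex 530, em 590 nm.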

Microsporum canis = assay: Fungicidal activity against Microsporum canis B68128; assay type: functional; summary of the method: as §1
Saccharomyces cerevisiae [17] = assay: Antifungal activity against Saccharomyces cerevisiae BY4741 at 12.5 to 50 ug/ml after 24 hrs by Omnilog plate reader analysis in presence of monothioglycerol; assay type: functional, organism-based; summary of the method: as §4
hERG (KCNH2) = hERG (KCNH2) (Homo sapiens, UniProt Q12809); assay: Inhibition of human ERG channel at 10 uM
Chain of hERG (KCNH2) (Q12809 whole entry): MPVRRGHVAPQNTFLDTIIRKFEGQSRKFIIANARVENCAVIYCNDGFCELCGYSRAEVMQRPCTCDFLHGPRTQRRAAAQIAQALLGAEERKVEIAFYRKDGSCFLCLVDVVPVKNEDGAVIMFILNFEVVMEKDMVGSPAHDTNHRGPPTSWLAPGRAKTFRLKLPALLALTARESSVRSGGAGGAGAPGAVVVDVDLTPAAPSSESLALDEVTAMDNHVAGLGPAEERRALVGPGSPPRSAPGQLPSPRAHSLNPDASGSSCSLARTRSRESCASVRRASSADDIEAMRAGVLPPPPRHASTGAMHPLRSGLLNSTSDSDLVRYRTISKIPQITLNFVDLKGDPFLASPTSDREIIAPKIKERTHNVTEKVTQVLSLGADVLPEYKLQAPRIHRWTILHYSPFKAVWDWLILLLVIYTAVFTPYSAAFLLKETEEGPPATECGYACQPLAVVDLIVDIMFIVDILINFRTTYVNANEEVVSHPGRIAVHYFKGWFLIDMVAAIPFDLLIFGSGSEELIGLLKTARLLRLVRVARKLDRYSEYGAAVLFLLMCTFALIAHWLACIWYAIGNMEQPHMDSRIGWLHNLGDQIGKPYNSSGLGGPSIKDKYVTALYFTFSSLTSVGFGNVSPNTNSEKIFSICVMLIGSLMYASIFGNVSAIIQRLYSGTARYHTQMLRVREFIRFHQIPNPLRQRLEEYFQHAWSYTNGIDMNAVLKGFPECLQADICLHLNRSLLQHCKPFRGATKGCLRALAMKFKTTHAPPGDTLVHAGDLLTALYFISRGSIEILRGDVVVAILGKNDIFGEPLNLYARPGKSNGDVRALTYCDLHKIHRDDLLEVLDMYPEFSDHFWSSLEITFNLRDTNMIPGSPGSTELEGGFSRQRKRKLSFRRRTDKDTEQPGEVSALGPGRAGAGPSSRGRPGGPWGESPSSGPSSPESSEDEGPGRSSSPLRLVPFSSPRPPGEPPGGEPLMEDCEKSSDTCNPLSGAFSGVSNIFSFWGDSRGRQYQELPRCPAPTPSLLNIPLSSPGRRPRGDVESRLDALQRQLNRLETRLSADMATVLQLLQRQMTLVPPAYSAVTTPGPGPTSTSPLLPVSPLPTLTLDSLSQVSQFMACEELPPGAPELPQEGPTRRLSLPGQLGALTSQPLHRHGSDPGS

Candida albicans [18] = assay: Antifungal activity against Candida albicans SC5314 infected in BALB/c mouse assessed as reduction in reduction in fungal load in liver at 10 mg/kg/day, ip for 5 days relative to vehicle-treated control; assay type: functional, organism-based; summary of the method: as §2
[19] = Half life in human plasma; assay type: ADME, cell-free
Saccharomyces cerevisiae [20] = assay: Antifungal activity against Saccharomyces cerevisiae BY4741 at 12.5 to 50 ug/ml after 24 hrs by Omnilog plate reader analysis in presence of potassium chromate; assay type: functional, organism-based; summary of the method: as §4
[21] = Kinetic solubility of the compound at pH 7.4; assay type: physicochemical; conditions: buffer, read-out: Kinetic_solubility
[22] = Apparent permeability from basolateral to apical side in human Caco2 cells; assay type: ADME, cell-based; conditions: Caco-2

CN(C/C=C/C#CC(C)(C)C)Cc1cccc2ccccc12 [TERBINAFINE]
IC50 [1]: 0.02 µg/mL (≈ 0.0686 µM) | IC50 (Trichophyton rubrum): 0.02 µg/mL (≈ 0.0686 µM)

OC(Cn1cncn1)(Cn1cncn1)c1ccc(F)cc1F [FLUCONAZOLE]
Activity (Candida albicans [2]): Active | MFC99 (Candida albicans [3]): >100 µg/mL

CCN1CC(C)(C)OC(=O)C1CC(=O)NCc1cccc(-c2ccccc2)c1 (stereo not drawn)
half-life [4]: 1 min | half-life [5]: > 240 min | IC50 [1]: 3 µg/mL (≈ 7.88 µM) | Activity (Saccharomyces cerevisiae [6]): inactive | MFC99 (Nakaseomyces glabratus): 12.5 µg/mL (≈ 32.9 µM) | Activity (Saccharomyces cerevisiae [7]): Active | Papp A→B [8]: 22 ×10⁻⁶ cm/s | Activity (Candida albicans [2]): Active | MIC (Aspergillus fumigatus): ≤ 3.1 µg/mL | Activity (Candida albicans [9]): Active | Activity (Saccharomyces cerevisiae [10]): inactive | IC50 (Sporothrix schenckii): 2.7 µg/mL (≈ 7.1 µM) | half-life [11]: 223 min | fraction unbound [12]: 0.003 | MFC (Candida albicans [13]): 12.5 µg/mL (≈ 32.9 µM) | MFC99 (Candida albicans [3]): 12.5 µg/mL (≈ 32.9 µM) | MIC (Aspergillus flavus): 25 µg/mL (≈ 65.7 µM) | half-life [14]: 6 min | Activity (Saccharomyces cerevisiae [15]): inactive | CC50 at 72 h [16]: > 20 µg/mL | IC50 (Microsporum canis): 2.4 µg/mL (≈ 6.31 µM) | Activity (Saccharomyces cerevisiae [17]): inactive | IC50 (Trichophyton rubrum): 0.7 µg/mL (≈ 1.84 µM) | inhibition at 10 µM (hERG (KCNH2)): 25.5% | Activity (Candida albicans [18]): Active | half-life [19]: > 240 min | Activity (Saccharomyces cerevisiae [20]): inactive | solubility kinetic [21]: 50 µM (≈ 19 µg/mL) | Papp B→A [22]: 13 ×10⁻⁶ cm/s

CCN1C[C@H](c2ccccc2)OC(=O)C1CC(=O)Nc1ccc(C(C)C)cc1 (stereo partly drawn)
MFC99 (Candida albicans [3]): 12.5 µg/mL (≈ 32.9 µM) | half-life [19]: 49 min

CCN1C[C@@H](C)OC(=O)C1CC(=O)Nc1ccc(C(C)C)cc1 (stereo partly drawn)
MFC99 (Candida albicans [3]): 12.5 µg/mL (≈ 39.3 µM) | half-life [19]: 55 min

CCN1CC(C)(C)OC(=O)C1CC(=O)NCc1ccc(Cl)cc1 (stereo not drawn)
IC50 [1]: 2.7 µg/mL (≈ 7.97 µM) | MFC99 (Nakaseomyces glabratus): 12.5 µg/mL (≈ 36.9 µM) | MIC (Aspergillus fumigatus): 6.2 µg/mL (≈ 18.3 µM) | IC50 (Sporothrix schenckii): 2.2 µg/mL (≈ 6.49 µM) | MFC99 (Candida albicans [3]): 12.5 µg/mL (≈ 36.9 µM) | MIC (Aspergillus flavus): 25 µg/mL (≈ 73.8 µM) | CC50 at 72 h [16]: > 20 µg/mL | IC50 (Microsporum canis): 2 µg/mL (≈ 5.9 µM) | IC50 (Trichophyton rubrum): 2 µg/mL (≈ 5.9 µM)

Clc1ccc(COC(Cn2ccnc2)c2ccc(Cl)cc2Cl)c(Cl)c1 (stereo not drawn) [MICONAZOLE]
IC50 (Sporothrix schenckii): 0.12 µg/mL (≈ 0.288 µM) | IC50 (Microsporum canis): 0.02 µg/mL (≈ 0.0481 µM)
